Compounds with a hit are over-represented: about 1.7% of the library has one in this group of screens.
Vif imaging: HIV Vif self-association inhibitors, primary screen, imaging, HEK293T, single point | HEK293T cells, Vif self-association by quenched fluorescence, 24 h | inhibition, % at 7.49 µM | hit rate 0.35% among 340,000 | AID 602346, 2012; in the data active = inhibition above about 50%, passing the limit was not always enough
T cell HTS: modulators of CD8 T cell-vesicle binding, primary screen, mouse 2C CD8+ T cells, flow cytometry; 2C CD8+ T cell-vesicle binding; active compounds read low; response (vesicle binding), % at 7 µM; hit rate 0.068% among 330,000; AID 2052, 2009;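 active = response, share of CD8 T cells binding vesicles, and their 90th percentile fluorescence all below set limits, cut at about 80% in these data, passing the limit was not always enough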;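 also: values below 100% mean blocked vesicle binding to the CD8+ T cells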
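Assay system: 2C TCR transgenic mouse naive CD8+ T cells, MACS-purified | Read-out: CD8+ gate FL2 mean fluorescence as % of same-row positive control | Signal: High-throughput flow cytometry with anti-B7-1 and anti-CD8 staining | Timing: Binding step 1.5 h, 37 °C, antibody labelling 20 min, ice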
Pemphigus Ab inh: inhibitors of pemphigus antibody binding to DSG3, primary screen, biochemical, bead-based, flow cytometry, scFv-GFP | Desmoglein-3 (Homo sapiens), P32926 | DSG3-coupled beads, scFv-anti-DSG3-GFP binding; active compounds read low | binding (percent of control), % at 10 µM | hit rate 0.48% among 310,000 | AID 588358, 2011;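 active = binding more than 3 SD below its plate's average and above zero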;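 also: hits lower antibody fragment binding to DSG3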
Myeloid diff 2: induction of myeloid progenitor differentiation, primary screen, cell-based, flow cytometry, MLPCN library | ER-HoxA9 myeloid progenitors, lysozyme-GFP differentiation | hit rate 1% among 360,000 | calls only at 10 µM;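 active = normalized GFP-positive differentiation at or above the plate's own cutoff, the solvent-only control mean plus 3 SD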;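 also: cells exposed to compound for four days before flow analysis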
Myeloid diff CP1: inducers of myeloid progenitor differentiation, confirmation, cell-based, GFP/Mac1 flow cytometry, cherry pick 01. shares compounds with Myeloid diff 2. ER-HoxA9 myeloid progenitors, GFP/Mac1 double-positive flow. calls only. hit rate 2% among 2,300. AID 651706, 2012;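 active = share of green or green-and-red cells above 9 and 9% in run 1 or 4 and 3% in run 2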
GFP autofluor: flagged as fluorescent in myeloid differentiation counter-screen; hit rate 7.4% among 2,300; ER-HoxA9 myeloid progenitors, no estrogen, GFP autofluorescence flow cytometry; vehicle wells 0%, positive control 100%; fluorescence response, % (concentration not given with the values); shares compounds with Myeloid diff 2;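 active = over 5% cells positive for green fluorescent reporter, or over 2% positive for both it and APC stain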
Large screens that a line does not name were inactive (follow-up assays come after a bar, where shown).

CC(=O)Nc1ccc(C(=O)N2CCCC(c3cc(C(=O)NCc4ccccc4)no3)C2)cc1 (configuration not stated)	none (no result: T cell HTS, Pemphigus Ab inh)
OC(c1ccc(F)c(F)c1)c1nc(-c2cnc3ccccc3c2)cs1 (configuration not stated)	none (no result: T cell HTS, Pemphigus Ab inh)
COc1ccc2nc(N3C(=O)C(O)=C(C(=O)c4ccco4)C3c3ccc(C)o3)sc2c1 (configuration not stated)	none (no result: T cell HTS)
CCOc1ccc2nc(NC(=O)C3CSC4(C)CCC(=O)N34)sc2c1 (configuration not stated)	none
COC(=O)CN1C(=O)COc2ccc(S(=O)(=O)N3CCCCC3)cc21	none (no result: T cell HTS)
O=C(Cn1ncc2c(=O)oc3ccccc3c21)NC1CC1	none
Cc1ccc(C(=O)N(CCC2=CCCCC2)c2c(N)n(Cc3ccccc3)c(=O)[nH]c2=O)o1	none
CCC(=O)N1CCc2cc(Br)cc(S(=O)(=O)CCC(=O)NCC3CCCO3)c21 (configuration not stated)	Myeloid diff 2 active | Myeloid diff CP1 inactive | GFP autofluor inactive
CCCNC(=O)C1(C)CCCN(C(=O)c2cc(C)n(C(C)(C)C)n2)C1 (configuration not stated)	none (no result: Vif imaging, T cell HTS, Pemphigus Ab inh)
CCOC(=O)C1=C(C)N=c2s/c(=C\c3ccc(OCC(=O)O)c(OC)c3)c(=O)n2C1c1ccc(OC)cc1 (configuration not stated)	none
CC(=O)NC(C)(c1ccccc1)c1nc(-c2cccc(F)c2)cs1 (configuration not stated)	none (no result: Vif imaging, T cell HTS, Pemphigus Ab inh)
CCCCCSc1nncc(=O)[nH]1	Myeloid diff 2 active | Myeloid diff CP1 inactive | GFP autofluor inactive
c1ccc(COc2ccc(OCCn3cncn3)cc2)cc1	none (no result: Vif imaging) | Myeloid diff CP1 inactive | GFP autofluor inactive
CN(Cc1ccc(OCC(O)CN2CCCCC2)cc1)Cc1ccnc2ccccc12 (configuration not stated)	none (no result: T cell HTS, Pemphigus Ab inh)
O=C(/C=C1\OCc2ccccc21)c1ccccc1	none (no result: Vif imaging, T cell HTS, Pemphigus Ab inh)
COc1ccc(C(=O)Nc2ccc3c(c2)OCO3)cc1S(=O)(=O)N1CCOCC1	none (no result: T cell HTS)
O=C(C1CCC(=O)N(C2CCCC2)C1)N1CCN(c2ccc(Cl)cc2)CC1 (configuration not stated)	none
COc1ccc(/C=C2\N=C(C)OC2=O)cc1OC(C)=O	Pemphigus Ab inh inconclusive
Cc1ccc(OCCC(=O)N(CCC(C)C)c2c(N)n(Cc3ccccc3)c(=O)[nH]c2=O)cc1	none
C=CCn1c(N2CCN(c3ccc(OC)cc3)CC2)nc2c1c(=O)[nH]c(=O)n2C	Pemphigus Ab inh -12 | Myeloid diff CP1 inactive | GFP autofluor inactive
O=C(COC(=O)c1cc2ccccc2oc1=O)Nc1cccc(S(=O)(=O)N2CCCCCC2)c1	none
Cn1c(=O)c2cc(S(=O)(=O)NCCC(=O)NCCC3=CCCCC3)ccc2n(C)c1=O	Myeloid diff 2 active | Myeloid diff CP1 inactive | GFP autofluor inactive
Cn1cnc2ncnn2c1=S	none (no result: T cell HTS)
Cc1ccc(N(C)S(=O)(=O)c2cccc(C(=O)Nc3ccc(N4CCOCC4)cc3)c2)cc1	Myeloid diff 2 active | Myeloid diff CP1 inactive | GFP autofluor inactive
COc1cc(NCC(=O)Nc2cccc(S(=O)(=O)N3CCCCC3)c2)cc(OC)c1OC	Myeloid diff 2 active (no result: Pemphigus Ab inh) | Myeloid diff CP1 inactive | GFP autofluor inactive
CCOc1ccc(N(CC(=O)Nc2ccc(C)cc2)S(=O)(=O)c2c(C)noc2C)cc1	Myeloid diff 2 active | Myeloid diff CP1 inactive | GFP autofluor inactive
COc1cccc2cc(C(=O)CS(=O)(=O)c3ccc(C)cc3)c(=O)oc12	none
CCCCc1c(CCC)c(=N)c2ccccc2n1C	none | Myeloid diff CP1 inactive | GFP autofluor inactive
COc1cc(Cn2c3ccc(NC(=O)NCCc4ccccc4)cc3c(=O)n2C)ccc1F	none (no result: T cell HTS, Pemphigus Ab inh)
COc1ccc(-c2ccc(CN3C(C)C(=O)N(Cc4cn(CCC5OCCO5)nn4)CCS3(=O)=O)cc2)cc1 (configuration not stated)	none (no result: T cell HTS, Pemphigus Ab inh)
